Assay results published in ChEMBL document CHEMBL1159035, “Click synthesis of estradiol-cyclodextrin conjugates as cell compartment selective estrogens” (Bioorg Med Chem, 2010).

What was measured:
Estrogen receptor [1] = target: T1, Estrogen receptor (Homo sapiens, UniProt P03372); assay: Estrogenic activity at ERalpha in human Ishikawa cells assessed as stimulation of alkaline phosphatase activity after 4 days by microplate scanning spectrophotometry; format: cell-based
T1 sequence (P03372 whole entry): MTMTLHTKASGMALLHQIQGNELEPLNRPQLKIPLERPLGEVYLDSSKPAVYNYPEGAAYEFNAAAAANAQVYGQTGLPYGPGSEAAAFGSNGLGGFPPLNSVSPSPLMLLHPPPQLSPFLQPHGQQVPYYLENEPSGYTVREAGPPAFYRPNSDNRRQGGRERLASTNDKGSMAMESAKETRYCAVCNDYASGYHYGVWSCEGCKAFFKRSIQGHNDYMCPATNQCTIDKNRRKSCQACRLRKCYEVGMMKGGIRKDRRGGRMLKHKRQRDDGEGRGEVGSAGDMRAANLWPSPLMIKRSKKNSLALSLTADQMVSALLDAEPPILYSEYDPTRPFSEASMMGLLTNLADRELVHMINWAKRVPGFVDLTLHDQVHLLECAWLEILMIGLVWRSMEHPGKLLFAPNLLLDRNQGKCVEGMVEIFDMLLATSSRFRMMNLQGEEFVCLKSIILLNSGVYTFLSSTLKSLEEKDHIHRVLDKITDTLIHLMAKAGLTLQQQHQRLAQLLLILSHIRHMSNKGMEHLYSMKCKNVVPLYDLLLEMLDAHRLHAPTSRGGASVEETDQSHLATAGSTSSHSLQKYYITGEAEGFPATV

Estrogen receptor [2] = target: T1, Estrogen receptor; assay: Antiestrogenic activity at ERalpha in human Ishikawa cells assessed as alkaline phosphatase activity after 4 days by microplate scanning spectrophotometry; format: cell-based
Estrogen receptor [3] = target: T1, Estrogen receptor; assay: Activation of ERalpha-mediated ERE activity in human T47D/PKC cells coexpressing PKCalpha after 18 hrs by luciferase reporter gene assay; format: cell-based
Estrogen receptor [4] = target: T1, Estrogen receptor; assay: Activation of ERalpha-mediated ERE activity in human T47D/neo cells after 18 hrs by luciferase reporter gene assay; format: cell-based
MCF7 [5] = assay: Drug uptake in human MCF7 cells assessed as drug localization to cytoplasm at 100 nM after 24 hrs by confocal fluorescent microscopy; format: ADME, cell-based; details: mcf7, 24 h, 0.1 µM
In short: (§1)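 MCF-7 cells were grown 48 h at 37 °C, 5% CO2 in phenol-free medium with 10% stripped FBS, then exposed to rhodamine conjugates (100 nM) for 24 h. Rinsed twice with PBS, nuclei stained with Hoechst (0.2 µg/mL). Laser-scanning confocal imaging with rhodamine Ex/Em 544/576 nm, nuclear marker 345/420 nm, plus DIC and overlay. Several images of different cells and planes.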

MCF7 [6] = assay: Drug uptake in human MCF7 cells assessed as drug localization to nucleus at 100 nM after 24 hrs by confocal fluorescent microscopy; format: ADME, cell-based; details: mcf7, 24 h, 0.1 µM; in short: as §1

SMILES | EC50 (Estrogen receptor [1]; read-out: EC50) [nM] | IC50 (Estrogen receptor [2]) | also measured
NC[C@H]1O[C@@H]2O[C@H]3[C@H](O)[C@@H](O)[C@@H](O[C@H]4[C@H](O)[C@@H](O)[C@@H](O[C@H]5[C@H](O)[C@@H](O)[C@@H](O[C@H]6[C@H](O)[C@@H](O)[C@@H](O[C@H]7[C@H](O)[C@@H](O)[C@@H](O[C@H]8[C@H](O)[C@@H](O)[C@@H](O[C@H]1[C@H](O)[C@H]2O)O[C@@H]8CN)O[C@@H]7CN)O[C@@H]6CN)O[C@@H]5CN)O[C@@H]4CN)O[C@@H]3CN | – | Not Active | EC50 (Estrogen receptor [1]; ishikawa): Not Active
[N-]=[N+]=NC[C@H]1O[C@@H]2O[C@H]3[C@H](O)[C@@H](O)[C@@H](O[C@H]4[C@H](O)[C@@H](O)[C@@H](O[C@H]5[C@H](O)[C@@H](O)[C@@H](O[C@H]6[C@H](O)[C@@H](O)[C@@H](O[C@H]7[C@H](O)[C@@H](O)[C@@H](O[C@H]8[C@H](O)[C@@H](O)[C@@H](O[C@H]1[C@H](O)[C@H]2O)O[C@@H]8CN=[N+]=[N-])O[C@@H]7CN=[N+]=[N-])O[C@@H]6CN=[N+]=[N-])O[C@@H]5C/N=[NH+]\[NH-])O[C@@H]4CN=[N+]=[N-])O[C@@H]3CN=[N+]=[N-] | – | Not Active | EC50 (Estrogen receptor [1]; ishikawa): Not Active
Cn1cc([C@]2(O)CC[C@H]3[C@@H]4CCc5cc(O)ccc5[C@H]4CC[C@@]32C)nn1 | – | Not Active | –
C[C@]12CC[C@@H]3c4ccc(O)cc4CC[C@H]3[C@@H]1CC[C@@]2(O)C#Cc1ccc(N)cc1 | 10 | Not Active | –
C[C@]12CC[C@@H]3c4ccc(O)cc4CC[C@H]3[C@@H]1CC[C@@]2(O)c1cn(CC[C@H]2O[C@@H]3O[C@H]4[C@H](O)[C@@H](O)[C@@H](O[C@H]5[C@H](O)[C@@H](O)[C@@H](O[C@H]6[C@H](O)[C@@H](O)[C@@H](O[C@H]7[C@H](O)[C@@H](O)[C@@H](O[C@H]8[C@H](O)[C@@H](O)[C@@H](O[C@H]9[C@H](O)[C@@H](O)[C@@H](O[C@H]2[C@H](O)[C@H]3O)O[C@@H]9Cn2cc([C@]3(O)CC[C@H]9[C@@H]%10CCc%11cc(O)ccc%11[C@H]%10CC[C@@]93C)nn2)O[C@@H]8Cn2cc([C@]3(O)CC[C@H]8[C@@H]9CCc%10cc(O)ccc%10[C@H]9CC[C@@]83C)nn2)O[C@@H]7Cn2cc([C@]3(O)CC[C@H]7[C@@H]8CCc9cc(O)ccc9[C@H]8CC[C@@]73C)nn2)O[C@@H]6Cn2cc([C@]3(O)CC[C@H]6[C@@H]7CCc8cc(O)ccc8[C@H]7CC[C@@]63C)nn2)O[C@@H]5Cn2cc([C@]3(O)CC[C@H]5[C@@H]6CCc7cc(O)ccc7[C@H]6CC[C@@]53C)nn2)O[C@@H]4Cn2cc([C@]3(O)CC[C@H]4[C@@H]5CCc6cc(O)ccc6[C@H]5CC[C@@]43C)nn2)nn1 | 200 | Not Active | EC50 (Estrogen receptor [3]): 2 nM; EC50 (Estrogen receptor [4]): > 100 nM; Drug uptake (MCF7 [5]): Active; Drug uptake (MCF7 [6]): Not Active
CC#C[C@]1(O)CC[C@H]2[C@@H]3CCc4cc(O)ccc4[C@H]3CC[C@@]21C [ESTROGEN] | 0.028 | – | –

The next lines start with results.

EC50 (Estrogen receptor [1]; read-out: EC50) [nM] | IC50 (Estrogen receptor [2]) | SMILES | also measured
4000 | Not Active | C[C@]12CC[C@@H]3c4ccc(O)cc4CC[C@H]3[C@@H]1CC[C@@]2(O)C#Cc1ccc(CNC[C@H]2O[C@@H]3O[C@H]4[C@H](O)[C@@H](O)[C@@H](O[C@H]5[C@H](O)[C@@H](O)[C@@H](O[C@H]6[C@H](O)[C@@H](O)[C@@H](O[C@H]7[C@H](O)[C@@H](O)[C@@H](O[C@H]8[C@H](O)[C@@H](O)[C@@H](O[C@H]9[C@H](O)[C@@H](O)[C@@H](O[C@H]2[C@H](O)[C@H]3O)O[C@@H]9CO)O[C@@H]8CO)O[C@@H]7CO)O[C@@H]6CO)O[C@@H]5CO)O[C@@H]4CO)cc1 | –
27 | Not Active | C[C@]12CC[C@@H]3c4ccc(O)cc4CC[C@H]3[C@@H]1CC[C@@]2(O)C#Cc1ccc(CO)cc1 | –
300 | Not Active | C[C@]12CC[C@@H]3c4ccc(O)cc4CC[C@H]3[C@@H]1CC[C@@]2(O)C#Cc1ccc(CNC[C@H]2O[C@@H]3O[C@H]4[C@H](O)[C@@H](O)[C@@H](O[C@H]5[C@H](O)[C@@H](O)[C@@H](O[C@H]6[C@H](O)[C@@H](O)[C@@H](O[C@H]7[C@H](O)[C@@H](O)[C@@H](O[C@H]8[C@H](O)[C@@H](O)[C@@H](O[C@H]9[C@H](O)[C@@H](O)[C@@H](O[C@H]2[C@H](O)[C@H]3O)O[C@@H]9CNCc2ccc(C#C[C@]3(O)CC[C@H]9[C@@H]%10CCc%11cc(O)ccc%11[C@H]%10CC[C@@]93C)cc2)O[C@@H]8CNCc2ccc(C#C[C@]3(O)CC[C@H]8[C@@H]9CCc%10cc(O)ccc%10[C@H]9CC[C@@]83C)cc2)O[C@@H]7CNCc2ccc(C#C[C@]3(O)CC[C@H]7[C@@H]8CCc9cc(O)ccc9[C@H]8CC[C@@]73C)cc2)O[C@@H]6CNCc2ccc(C#C[C@]3(O)CC[C@H]6[C@@H]7CCc8cc(O)ccc8[C@H]7CC[C@@]63C)cc2)O[C@@H]5CNCc2ccc(C#C[C@]3(O)CC[C@H]5[C@@H]6CCc7cc(O)ccc7[C@H]6CC[C@@]53C)cc2)O[C@@H]4CNCc2ccc(C#C[C@]3(O)CC[C@H]4[C@@H]5CCc6cc(O)ccc6[C@H]5CC[C@@]43C)cc2)cc1 | –
4000 | Not Active | C[C@]12CC[C@@H]3c4ccc(O)cc4CC[C@H]3[C@@H]1CC[C@@]2(O)c1cn(C[C@H]2O[C@@H]3O[C@H]4[C@H](O)[C@@H](O)[C@@H](O[C@H]5[C@H](O)[C@@H](O)[C@@H](O[C@H]6[C@H](O)[C@@H](O)[C@@H](O[C@H]7[C@H](O)[C@@H](O)[C@@H](O[C@H]8[C@H](O)[C@@H](O)[C@@H](O[C@H]9[C@H](O)[C@@H](O)[C@@H](O[C@H]2[C@H](O)[C@H]3O)O[C@@H]9CO)O[C@@H]8CO)O[C@@H]7CO)O[C@@H]6CO)O[C@@H]5CO)O[C@@H]4CO)nn1 | –
